Here are results for 16 molecules from ChEMBL document CHEMBL4340558, “Synthesis, biological evaluation, and molecular docking study of sulfonate derivatives as nucleotide pyrophosphatase/phosphodiesterase (NPP) inhibitors” (Bioorg Med Chem, 2019).

Structures are written as SMILES.

Experiment [1] has as its target T1, Ectonucleotide pyrophosphatase/phosphodiesterase family member 3 (Homo sapiens) (UniProt O14638).
T1 sequence (whole entry): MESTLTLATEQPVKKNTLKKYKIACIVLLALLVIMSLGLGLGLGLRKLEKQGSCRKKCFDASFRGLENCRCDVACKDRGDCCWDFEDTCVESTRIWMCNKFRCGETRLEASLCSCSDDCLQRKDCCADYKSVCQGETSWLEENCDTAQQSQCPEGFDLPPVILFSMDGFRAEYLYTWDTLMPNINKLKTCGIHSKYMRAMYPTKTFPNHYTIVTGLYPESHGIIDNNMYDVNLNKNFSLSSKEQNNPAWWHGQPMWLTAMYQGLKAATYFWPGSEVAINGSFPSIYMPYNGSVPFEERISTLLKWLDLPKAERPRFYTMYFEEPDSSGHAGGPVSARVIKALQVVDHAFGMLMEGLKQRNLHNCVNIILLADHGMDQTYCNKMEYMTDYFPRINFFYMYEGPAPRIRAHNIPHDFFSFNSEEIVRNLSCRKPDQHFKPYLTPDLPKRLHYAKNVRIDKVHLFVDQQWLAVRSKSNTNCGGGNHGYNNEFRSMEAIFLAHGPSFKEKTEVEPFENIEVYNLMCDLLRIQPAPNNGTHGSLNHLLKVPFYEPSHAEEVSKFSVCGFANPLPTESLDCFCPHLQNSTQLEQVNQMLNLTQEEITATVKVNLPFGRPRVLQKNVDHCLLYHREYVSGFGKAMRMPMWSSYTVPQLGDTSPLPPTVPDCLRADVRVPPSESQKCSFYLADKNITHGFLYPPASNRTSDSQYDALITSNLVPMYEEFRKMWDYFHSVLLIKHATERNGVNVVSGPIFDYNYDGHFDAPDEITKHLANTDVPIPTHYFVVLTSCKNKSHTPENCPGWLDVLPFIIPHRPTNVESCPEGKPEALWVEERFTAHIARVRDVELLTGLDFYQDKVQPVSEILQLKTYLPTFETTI
The experiment is described as follows: Inhibition of human NPP3 expressed in African green monkey COS7 cell membranes pre-incubated for 10 mins before pNP-TMP substrate addition and further incubated for 15 mins by colorimetric method relative to untreated control. Further details: concentration or dose not given beside the values. In outline: (§1)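 Single-point screen at 100 µM test compound, added from a 1 mM stock in 10% DMSO. Buffer was 50 mM Tris-HCl, 5 mM MgCl2, 0.1 mM ZnCl2, pH 9.5, at 37 °C. pNP-TMP substrate was 400 µM for NPP1, 500 µM for NPP2, 600 µM for NPP3. Absorbance at 405 nm was read before and after substrate addition. Percent inhibition was determined in triplicate.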

The target in experiment [2] is T2, Autotaxin (Homo sapiens, UniProt Q13822). As to the kind of experiment: Inhibition of human NPP2 expressed in African green monkey COS7 cell membranes pre-incubated for 5 mins before pNP-TMP substrate addition and further incubated for 35 mins by colorimetric method. In outline:
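Colorimetric assay in 50 mM Tris-HCl, 5 mM MgCl2, 0.1 mM ZnCl2, pH 9.5, at 37 °C. Enzyme amounts: NPP1 35 ng, NPP2 338 ng, NPP3 37 ng. Pre-read at 405 nm was taken, then pNP-TMP was added: 400 µM for NPP1, 500 µM for NPP2, 600 µM for NPP3. A second 405 nm read followed. Runs were in triplicate. IC50 came from serial dilutions by non-linear curve fitting.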

The target of experiment [3] is T3, Ectonucleotide pyrophosphatase/phosphodiesterase family member 1 (Homo sapiens) (UniProt P22413).
T3 sequence (whole entry): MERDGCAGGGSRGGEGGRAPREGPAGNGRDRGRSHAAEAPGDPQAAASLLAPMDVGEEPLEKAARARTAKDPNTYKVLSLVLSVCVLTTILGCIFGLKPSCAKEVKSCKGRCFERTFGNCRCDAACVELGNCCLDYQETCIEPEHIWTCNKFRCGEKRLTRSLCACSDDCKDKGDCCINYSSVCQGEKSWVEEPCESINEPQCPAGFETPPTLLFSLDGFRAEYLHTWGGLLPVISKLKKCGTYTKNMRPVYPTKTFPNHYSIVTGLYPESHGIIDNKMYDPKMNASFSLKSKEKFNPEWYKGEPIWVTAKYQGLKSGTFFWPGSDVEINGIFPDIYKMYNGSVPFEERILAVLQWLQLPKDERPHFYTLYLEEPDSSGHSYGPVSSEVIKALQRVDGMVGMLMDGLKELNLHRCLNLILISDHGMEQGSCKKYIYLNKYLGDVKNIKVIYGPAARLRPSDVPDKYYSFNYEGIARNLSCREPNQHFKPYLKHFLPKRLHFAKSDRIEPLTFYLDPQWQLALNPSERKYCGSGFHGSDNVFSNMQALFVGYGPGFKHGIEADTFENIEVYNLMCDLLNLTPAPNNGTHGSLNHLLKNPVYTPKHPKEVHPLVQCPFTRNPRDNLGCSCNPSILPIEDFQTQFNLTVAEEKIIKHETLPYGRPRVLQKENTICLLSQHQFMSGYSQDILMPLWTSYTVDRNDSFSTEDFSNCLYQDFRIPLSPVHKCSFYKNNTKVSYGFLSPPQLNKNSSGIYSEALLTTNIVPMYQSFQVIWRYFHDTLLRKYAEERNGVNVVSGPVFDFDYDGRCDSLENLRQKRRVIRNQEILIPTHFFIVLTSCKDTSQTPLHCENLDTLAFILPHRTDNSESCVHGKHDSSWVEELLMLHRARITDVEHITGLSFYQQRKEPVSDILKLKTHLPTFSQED
The experiment is described as follows: Inhibition of human NPP1 expressed in African green monkey COS7 cell membranes pre-incubated for 10 mins before pNP-TMP substrate addition and further incubated for 15 mins by colorimetric method relative to untreated control. Also on record: concentration or dose not given beside the values. In outline: as §1

The target of experiment [4] is T2, Autotaxin. As to the kind of experiment: Inhibition of human NPP2 expressed in African green monkey COS7 cell membranes pre-incubated for 5 mins before pNP-TMP substrate addition and further incubated for 35 mins by colorimetric method relative to untreated control. Also on record: concentration or dose not given beside the values. In outline:
as §1

In experiment [5] the target is T4, Ectonucleotide pyrophosphatase/phosphodiesterase family member 3 (Homo sapiens, UniProt O14638).
T4 sequence (O14638 whole entry): T1 sequence (whole entry)
The experiment is described as follows: Inhibition of human NPP3 expressed in African green monkey COS7 cell membranes pre-incubated for 10 mins before pNP-TMP substrate addition and further incubated for 15 mins by colorimetric method.

In experiment [6] the target is T1, Ectonucleotide pyrophosphatase/phosphodiesterase family member 3 (Homo sapiens). The experiment is described as follows: Potency index, ratio of IC50 for suramin to IC50 for test compound for inhibition of human NPP3 expressed in African green monkey COS7 cell membranes pre-incubated for 10 mins before pNP-TMP substrate addition and further incubated for 15 mins by colorimetric method.

Experiment [7] has as its target T5, Ectonucleotide pyrophosphatase/phosphodiesterase family member 1 (Homo sapiens, UniProt P22413).
T5 sequence (P22413 whole entry): T3 sequence (whole entry)
The experiment is described as follows: Inhibition of human NPP1 expressed in African green monkey COS7 cell membranes pre-incubated for 10 mins before pNP-TMP substrate addition and further incubated for 15 mins by colorimetric method.

In general, inhibition refers to the percentage by which the read-out fell short of the control. The term IC50 denotes the midpoint of a concentration-inhibition curve. Turning to `O=C(Nc1ccc(OS(=O)(=O)c2cccc3cccnc23)cc1)c1ccc2ccccc2c1`, the inhibition in experiment [1] came to 42%; in experiment [3] it was 37%. In experiment [2], this molecule gave a half-maximal inhibitory concentration (IC50) of 2.46 µM.

Turning to `CC(C)c1cc(C(C)C)c(S(=O)(=O)Oc2ccc(NC(=O)C3CCCCCC3)cc2)c(C(C)C)c1`, the inhibition in experiment [1] was 37%; in experiment [3] it was 29%; in experiment [4], 23%.

As for `O=C(Nc1ccc(OS(=O)(=O)c2ccc(C(F)(F)F)cc2)cc1)C1CCCCCCC1`, the figures for the 50% inhibitory concentration (IC50) in experiment [2] and in experiment [5] were 0.679 µM and 0.214 µM, respectively. In experiment [3], the inhibition was 29%. The Ratio IC50 in experiment [6] is 6.

Regarding `CC(C)(C)c1ccc(S(=O)(=O)Oc2ccc(NC(=O)c3ccc4ccccc4c3)cc2)cc1`, the inhibition in experiment [1] is 49%; in experiment [4], 38%. Further, the 50% inhibitory concentration (IC50) in experiment [7] is 2.19 µM.

In the case of `CC(C)(C)c1ccc(S(=O)(=O)Oc2ccc(NC(=O)C3CCCCCCC3)cc2)cc1`, the results for the inhibition in experiment [1], in experiment [3] and in experiment [4] were 46%, 40% and 49%, respectively.

As for `O=C(Nc1ccc(OS(=O)(=O)c2ccccc2)cc1)C1CCCCCCC1`, the figures for the inhibition in experiment [1] and in experiment [3] were 47% and 45%, respectively. In experiment [2], this molecule registered an IC50 of 65.4 µM.

On to `O=C(Nc1ccc(OS(=O)(=O)c2ccc(F)cc2)cc1)C1CCCCCC1`, for which the concentration for half-maximal inhibition (IC50) amounted to 4.94 µM in experiment [2] and 2.27 µM in experiment [5]. The same molecule showed an inhibition in experiment [3] of 39.3%.

`O=C(Nc1ccc(OS(=O)(=O)c2ccc(F)cc2)cc1)c1ccc(Cl)cc1`: the inhibition in experiment [1] came to 46%. The results for the half-maximal inhibitory concentration (IC50) in experiment [2] and in experiment [7] were 19.9 µM and 2.9 µM, respectively.

With `Cc1ccc(S(=O)(=O)Oc2ccc(NC(=O)C3CCCCCCC3)cc2)cc1`, the results for the inhibition in experiment [1] and in experiment [3] were 35% and 43%, respectively. In addition, in experiment [2], 80.3 µM corresponded to half-maximal inhibition (IC50).

As to `O=C(Nc1ccc(OS(=O)(=O)c2ccc(F)cc2)cc1)c1ccc2ccccc2c1`, the figures for the half-maximal inhibitory concentration (IC50) in experiment [5] and in experiment [7] were 13.5 µM and 1.49 µM, respectively. In addition, the inhibition in experiment [4] worked out at 33%.

In the case of `Cc1ccc(S(=O)(=O)Oc2ccc(NC(=O)c3ccc4ccccc4c3)cc2)cc1`, the results for the inhibition in experiment [1] and in experiment [3] were 23% and 24%, respectively. In experiment [2], this molecule came in with an IC50 of 7.99 µM.

As to `O=C(Nc1ccc(OS(=O)(=O)c2ccccc2)cc1)C1CCCCCC1`, the figures for the IC50 in experiment [5] and in experiment [7] were 6.6 µM and 13.8 µM, respectively. The inhibition in experiment [4] is 28%.

In the case of `O=C(Nc1ccc(OS(=O)(=O)c2ccc(C(F)(F)F)cc2)cc1)c1ccc2ccccc2c1`, the half-maximal inhibitory concentration (IC50) was 5.43 µM in experiment [5] and 1.12 µM in experiment [7]. This molecule also registered an inhibition in experiment [4] of 22%.

Take `CC(C)c1cc(C(C)C)c(S(=O)(=O)Oc2ccc(NC(=O)C3CCCCCCC3)cc2)c(C(C)C)c1`: the inhibition was 30% in experiment [1], 30% in experiment [3] and 46% in experiment [4].

For the molecule `Cc1ccc(S(=O)(=O)Oc2ccc(NC(=O)C3CCCCC3)cc2)cc1`, the values for the inhibition in experiment [1], in experiment [3] and in experiment [4] were 39%, 43% and 27%, respectively.

`O=C(Nc1ccc(OS(=O)(=O)c2ccccc2)cc1)C1CCCC1`: the IC50 in experiment [5] was 1.72 µM; in experiment [7], 46.7 µM. This molecule also yielded an inhibition in experiment [4] of 38%.
